For test [1], the system named is Schistosoma mansoni. The test is described as follows: Cytotoxicity against juvenile Schistosoma mansoni assessed as decrease in viability at 10 to 20 uM incubated for 48 hrs by CellTiter-Glo Luminescent assay relative to control. The format is functional. The note with it: dose 10-20 µM. The procedure, abridged: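 Perfused juvenile worms cultured in supplemented RPMI (10% FBS, 37°C, 5% CO2), exposed 24 or 48 h to compound or 0.1% DMSO. Total parasite ATP read by luminescence, given as % of vehicle; three replicate experiments of 10 juveniles each, mean ± SD.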
Background: In ATP-based viability assays light output follows the ATP content of the culture.

The subject of test [2] is Schistosoma mansoni. The test is described as follows: Antischistosomal activity against female Schistosoma mansoni assessed as down-regulated Tyrosinase 1 mRNA level at 20 uM incubated for 48 hrs by RT-qPCR analysis. The format is functional, organism-based. Summed up: (§1)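 Schistosomula (supplemented M169) or adult worms (supplemented RPMI) were treated 48 h with 20 μM GSK343 or 0.1% DMSO at 37°C, 5% CO2. qPCR normalizer genes were chosen from RNA-seq data as those with TPM >1 and a treated/control ratio of 0.9–1.1 that were not differentially expressed. Relative expression was calculated by comparative Ct; significance by t-test.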

The test system of test [3] is Schistosoma mansoni. Briefly: Antischistosomal activity against adult female Schistosoma mansoni assessed as decrease in number of eggs laid at 20 uM incubated for 24 to 48 hrs by […] analysis relative to control. Type of test: functional. Set-up: scale not given: the % may be the effect or the level left. The following applies: time 24-48 hrs.

Test [4] relates to Schistosoma mansoni. Briefly: Antischistosomal activity against Schistosoma mansoni assessed as schistosomula living cells at 10 to 50 uM incubated for 24 to 72 hrs by fluorescein diacetate staining based fluorescence microscope analysis. Type of test: functional, organism-based. The note with it: dose 10-50 µM, time 24-72 hrs. Summed up:
(§2)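 Schistosomula were cultured in supplemented M169 with 10–50 μM GSK343 or 0.1% DMSO for 24, 48 and 72 h. A fresh well set was used per time point, with 2 μg/mL propidium iodide (dead) plus 0.5 μg/mL fluorescein diacetate (live) added. Parasites were read immediately by light and fluorescence microscopy; percent viable was computed against total parasites. About 3600 schistosomula per condition over four biological replicates; 70% ethanol served as positive control.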

The test system of test [5] is Schistosoma mansoni. Briefly: Cytotoxicity against adult Schistosoma mansoni assessed as reduction in ATP quantification at 50 uM incubated for 48 hrs by CellTiter-Glo Luminescent assay relative to control. Type of test: functional. Details: scale not given: the % may be the effect or the level left. The procedure, abridged: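 Worm pairs in supplemented RPMI (10% FBS, 37°C, 5% CO2) exposed 48 h to compound or 0.1% DMSO. ATP measured by luminescence in freshly lysed worms and expressed as % of vehicle signal; three replicate experiments, 10 pairs each, mean ± SD.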

In test [6] the test system is Schistosoma mansoni. The test is described as follows: Antischistosomal activity against adult Schistosoma mansoni assessed as decreased motility incubated for 24 hrs by inverted microscope analysis relative to control. The format is functional. Set-up: scale not given: the % may be the effect or the level left. The procedure, abridged: (§3)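 Paired adult worms were cultured in RPMI/10% FBS with antibiotics at 37°C, 5% CO2, with GSK343 or 0.1% DMSO. They were viewed by inverted microscope at 3, 6, 12, 24 and 48 h. Motility was scored on a 0–3 scale (3 full movement, 1.5 partial or immobile but alive, 0 dead); death meant no movement over more than 2 min. Pairing was recorded. Three experiments, each with 10 pairs; mean ± SD.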

Test [7] concerns Schistosoma mansoni. The test is described as follows: Antischistosomal activity against Schistosoma mansoni assessed as down-regulated FA binding protein mRNA level in schistosomula at 20 uM incubated for 48 hrs by RT-qPCR analysis. Type of test: functional, organism-based. Summed up: as §1
For orientation: Real-time PCR tracks product formation cycle by cycle.

In test [8] the test system is Schistosoma mansoni. The test is described as follows: Induction of apoptosis in Schistosoma mansoni assessed as DNA fragmentation at 20 uM incubated for 72 hrs by TUNEL staining based inverted microscope analysis. Type of test: functional, organism-based. The procedure, abridged:
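Schistosomula, 2,000 per well in supplemented M169 after 16 h pre-culture, exposed 72 h to compound or DMSO, then fixed 60 min, permeabilized and TUNEL-labelled for DNA strand breaks. Mounted with DAPI counterstain and imaged by ApoTome fluorescence microscopy at 40× objective.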

Test [9] deals with Schistosoma mansoni. The test is described as follows: Antischistosomal activity against juvenile Schistosoma mansoni assessed as presence of blisters in dorsal tegument at 20 to 50 uM incubated for 48 hrs by scanning electron microscopy analysis. Type of test: functional, organism-based. The note with it: dose 20-50 µM. The procedure, abridged:
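Juvenile worms recovered by perfusion, five per well in supplemented RPMI (10% FBS, antibiotics, 37°C, 5% CO2), 2 h adaptation, then exposed 48 h to compound or 0.1% DMSO. Fixed in modified Karnovsky reagent (pH 7.4), washed in cacodylate buffer, post-fixed 1 h in 1% osmium tetroxide, ethanol-dehydrated, critical-point dried, gold-sputtered and imaged by scanning electron microscopy.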

Test [10] concerns Schistosoma mansoni. Briefly: Cytotoxicity against Schistosoma mansoni assessed as reduction in total ATP content at 20 uM incubated for 2 days by CellTiter-Glo Luminescent assay relative to control. The format is functional. Details: scale not given: the % may be the effect or the level left. The note with it: time 2 day. The procedure, abridged: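 Newly transformed schistosomula pre-cultured 16 h in M169 with 2% FBS, serotonin, hypoxanthine, hydrocortisone, triiodothyronine and antibiotics at 37°C, 5% CO2, then 100–120 per well exposed up to 5 days to compound or 0.1% DMSO. ATP in intact larvae read by luminescence, expressed as % of vehicle; three replicate experiments, two-way ANOVA.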

In test [11] the test system is Schistosoma mansoni. The test is described as follows: Antischistosomal activity against adult Schistosoma mansoni assessed as increased H3K9ac level at 20 uM incubated for 48 hrs by Western blotting analysis. The format is functional, organism-based. The procedure, abridged: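 Fifty adult worm pairs were treated 48 h with 20 μM GSK343 or vehicle in supplemented RPMI/10% FBS, then lysed in Triton buffer. Nuclear pellets were acid-extracted overnight in 0.25 M HCl at 4°C and histones were TCA-concentrated. 10 μg went on 15% SDS-PAGE and nitrocellulose, probed with anti-H3K27me3, K9ac, K27ac or K4me3, then IRDye secondaries; infrared densitometry was normalized to anti-H3. Three biological replicates; t-test.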
Background: A western blot detects proteins with antibodies after separation by electrophoresis.

Test [12] deals with Schistosoma mansoni. Briefly: Antischistosomal activity against adult male Schistosoma mansoni assessed as presence of deep chasms between the dorsal tubercles at 20 uM incubated for 48 hrs by scanning electron microscopy analysis. The format is functional, organism-based. The procedure, abridged:
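Adult couples were taken by perfusion into supplemented RPMI, one couple per well, and adapted 2 h at 37°C, 5% CO2. They were exposed to 20 μM GSK343 or 0.1% DMSO for 24 and 48 h. Fixation used modified Karnovsky with osmium post-fix, followed by ethanol dehydration, critical-point drying, gold sputtering and scanning electron microscopy of tegument surfaces.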

The test system of test [13] is Schistosoma mansoni. The test is described as follows: Antischistosomal activity against female Schistosoma mansoni assessed as down-regulated Tyrosinase 2 mRNA level at 20 uM incubated for 48 hrs by RT-qPCR analysis. Type of test: functional, organism-based. The procedure, abridged: as §1
Test [14] deals with Schistosoma mansoni. Briefly: Antischistosomal activity against Schistosoma mansoni assessed as length of schistosomula at 20 uM incubated for 24 to 48 hrs by scanning electron microscopy analysis (reference value: […]). The format is functional. The note with it: time 24-48 hrs. The procedure, abridged:
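Newly transformed schistosomula were held 16 h in M169 with 2% FBS, serotonin, hypoxanthine, hydrocortisone, triiodothyronine and antibiotics at 37°C, 5% CO2, at 2,000 per well. They were then exposed to 20 μM GSK343 or 0.1% DMSO for 24 and 48 h. Fixation was modified Karnovsky (pH 7.4) with 1% osmium post-fix, then ethanol dehydration, critical-point drying, gold coating and SEM. Lengths came from three experiments, each with 20 schistosomula.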

Test [15] deals with Schistosoma mansoni. The test is described as follows: Antischistosomal activity against female Schistosoma mansoni assessed as down-regulated EED mRNA level at 20 uM incubated for 48 hrs by RT-qPCR analysis. Type of test: functional, organism-based. The procedure, abridged:
as §1

The subject of test [16] is Schistosoma mansoni. The test is described as follows: Antischistosomal activity against Schistosoma mansoni assessed as death of schistosomula at 10 to 50 uM incubated for 24 to 72 hrs by propidium iodide staining based fluorescence microscope analysis. The format is functional, organism-based. The following applies: dose 10-50 µM, time 24-72 hrs. The procedure, abridged:
as §2

Test [17] relates to Schistosoma mansoni. Briefly: Antischistosomal activity against adult Schistosoma mansoni assessed as reduction in pairing of couples at 20 uM incubated for 48 hrs by inverted microscope analysis relative to control. Type of test: functional. Details: scale not given: the % may be the effect or the level left. Summed up:
as §3

Calls of active or inactive are those of the source. No cut-off for these calls is given here.

In ChEMBL document CHEMBL5715959, “Inhibition of histone methyltransferase EZH2 in Schistosoma mansoni in vitro by GSK343 reduces egg laying and decreases the expression of genes implicated in DNA replication and noncoding RNA metabolism” (2018) one finds Activity data, which are given here for one molecule.

Regarding `CCCc1cc(C)[nH]c(=O)c1CNC(=O)c1cc(-c2ccnc(N3CCN(C)CC3)c2)cc2c1cnn2C(C)C`, the Activity in the test with Schistosoma mansoni [1] is 20%; in the test on Schistosoma mansoni [3] it was 40%; in the test with Schistosoma mansoni [5], less than 20%; with Schistosoma mansoni [6], 50%; in the test with Schistosoma mansoni [10] it was 40%; in the test on Schistosoma mansoni [14], 74 µm. Besides, in the test with Schistosoma mansoni [17], the Activity was approximately 50%. The result with Schistosoma mansoni [2], in the test with Schistosoma mansoni [4], in the test with Schistosoma mansoni [7], with Schistosoma mansoni [8], in the test with Schistosoma mansoni [9] and in the test with Schistosoma mansoni [11] was Active. In addition, the outcome in the test on Schistosoma mansoni [12], in the test with Schistosoma mansoni [13], in the test on Schistosoma mansoni [15] and with Schistosoma mansoni [16] was Active.
